# In ChEMBL document CHEMBL3994579, “Synthesis and antibacterial activity of novel 3-O-descladinosylazithromycin derivatives” (2017):
# Experiments:
# Format in all cases: functional
# Bacillus subtilis = experiment: Antibacterial activity against erythromycin/penicillin-susceptible Bacillus subtilis ATCC 9372 by broth microdilution method
# Outline: (§1)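 MICs were determined in vitro by broth microdilution following the NCCL-recommended method. Azithromycin and clarithromycin were run alongside as reference antibiotics on the same strain panel.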
# Streptococcus pneumoniae [1] = experiment: Antibacterial activity against erythromycin-resistant Streptococcus pneumoniae B1 expressing ermB gene by broth microdilution method
# Outline: (§2)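 Broth microdilution per NCCL recommendation, read as minimal inhibitory concentration, run alongside azithromycin and clarithromycin references. Strains: S. pneumoniae B1 (erythromycin-resistant, ermB), A22072 (erythromycin-resistant, mefA), AB11 (erythromycin-resistant, erm and mef); S. aureus ATCC29213 ([…]); S. epidermidis clinical isolate (penicillin-resistant, not characterized).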
# Streptococcus pyogenes [2] = experiment: Antibacterial activity against erythromycin-susceptible Streptococcus pyogenes clinical isolate by broth microdilution method; outline: as §1
# Pseudomonas aeruginosa = experiment: Antibacterial activity against penicillin-susceptible Pseudomonas aeruginosa ATCC 27853 by broth microdilution method; outline: as §1
# Staphylococcus aureus [3] = experiment: Antibacterial activity against erythromycin-susceptible Staphylococcus aureus ATCC 25923 by broth microdilution method; outline: as §1
# Streptococcus pneumoniae [4] = experiment: Antibacterial activity against erythromycin-resistant Streptococcus pneumoniae AB11 expressing ermB/mefA genes by broth microdilution method; outline: as §2
# Staphylococcus aureus [5] = experiment: Antibacterial activity against […] Staphylococcus aureus ATCC 29213 by broth microdilution method; outline: as §2
# Streptococcus pyogenes [6] = experiment: Antibacterial activity against erythromycin-resistant Streptococcus pyogenes R1 clinical isolate by broth microdilution method
# [7] = system: Staphylococcus epidermidis; experiment: Antibacterial activity against penicillin-resistant Staphylococcus epidermidis clinical isolate by broth microdilution method; outline: as §2
# Escherichia coli = experiment: Antibacterial activity against penicillin-susceptible Escherichia coli ATCC 25922 by broth microdilution method; outline: as §1
# Streptococcus pneumoniae [8] = experiment: Antibacterial activity against erythromycin-resistant Streptococcus pneumoniae A22072 expressing mefA gene by broth microdilution method; outline: as §2
SMILES,MIC (Bacillus subtilis) [mg/L],MIC (Streptococcus pneumoniae [1]) [mg/L],MIC (Streptococcus pyogenes [2]) [mg/L],MIC (Pseudomonas aeruginosa) [mg/L],MIC (Staphylococcus aureus [3]) [mg/L],MIC (Streptococcus pneumoniae [4]) [mg/L],MIC (Staphylococcus aureus [5]) [mg/L],MIC (Streptococcus pyogenes [6]) [mg/L],MIC [7] [mg/L],MIC (Escherichia coli) [mg/L],MIC (Streptococcus pneumoniae [8]) [mg/L]
CC[C@H]1OC(=O)[C@H](C)[C@@H](O)[C@H](C)[C@@H](O[C@@H]2O[C@H](C)C[C@H](N(C)C)[C@H]2OC(=O)Nc2cccc(C)c2)[C@](C)(O)C[C@@H](C)CN(C)[C@H](C)[C@H]2OC(=O)O[C@@]21C,32,128,1,128,32,64,128,64,32,64,128
CC[C@H]1OC(=O)[C@H](C)[C@@H](OC(=O)Nc2ccccc2)[C@H](C)[C@@H](O[C@@H]2O[C@H](C)C[C@H](N(C)C)[C@H]2O)[C@](C)(O)C[C@@H](C)CN(C)[C@H](C)[C@@H](OC(=O)NCc2ccc(C)cc2)[C@]1(C)O,32,64,4,128,32,64,128,64,16,128,16
CC[C@H]1OC(=O)[C@H](C)[C@@H](OC(=O)NCc2ccccc2)[C@H](C)[C@@H](O[C@@H]2O[C@H](C)C[C@H](N(C)C)[C@H]2OC(C)=O)[C@](C)(O)C[C@@H](C)CN(C)[C@H](C)[C@H]2OC(=O)O[C@@]21C,64,128,8,128,64,64,64,128,64,128,32
CC[C@H]1OC(=O)[C@H](C)[C@@H](OC(=O)Nc2cccc(OC)c2)[C@H](C)[C@@H](O[C@@H]2O[C@H](C)C[C@H](N(C)C)[C@H]2OC(C)=O)[C@](C)(O)C[C@@H](C)CN(C)[C@H](C)[C@H]2OC(=O)O[C@@]21C,16,128,2,64,32,32,64,128,32,64,16
CC[C@H]1OC(=O)[C@H](C)[C@@H](OC(=O)Nc2cccc(C)c2)[C@H](C)[C@@H](O[C@@H]2O[C@H](C)C[C@H](N(C)C)[C@H]2O)[C@](C)(O)C[C@@H](C)CN(C)[C@H](C)[C@H]2OC(=O)O[C@@]21C,8,64,1,64,2,16,64,32,4,64,8
CC[C@H]1OC(=O)[C@H](C)[C@@H](OC(=O)Nc2cccc(C)c2)[C@H](C)[C@@H](O[C@@H]2O[C@H](C)C[C@H](N(C)C)[C@H]2O)[C@](C)(O)C[C@@H](C)CN(C)[C@H](C)[C@@H](OC(=O)NCc2ccc(OC)cc2)[C@]1(C)O,16,128,1,128,16,16,128,128,32,128,8
CC[C@H]1OC(=O)[C@H](C)[C@@H](OC(=O)n2ccnc2)[C@H](C)[C@@H](O[C@@H]2O[C@H](C)C[C@H](N(C)C)[C@H]2OC(C)=O)[C@](C)(O)C[C@@H](C)CN(C)[C@H](C)[C@H]2OC(=O)O[C@@]21C,128,256,8,128,128,256,128,56,128,32,16
CC[C@H]1OC(=O)[C@H](C)[C@@H](OC(=O)Nc2cccc(Cl)c2)[C@H](C)[C@@H](O[C@@H]2O[C@H](C)C[C@H](N(C)C)[C@H]2O)[C@](C)(O)C[C@@H](C)CN(C)[C@H](C)[C@H]2OC(=O)O[C@@]21C,16,32,0.25,128,8,4,64,32,0.5,128,1
CC[C@H]1OC(=O)[C@H](C)[C@@H](OC(=O)Nc2ccccc2F)[C@H](C)[C@@H](O[C@@H]2O[C@H](C)C[C@H](N(C)C)[C@H]2O)[C@](C)(O)C[C@@H](C)CN(C)[C@H](C)[C@H]2OC(=O)O[C@@]21C,32,64,0.5,64,8,16,64,64,4,64,16
